Test results reported in PubChem BioAssay.
Activity calls are given as the source filed them.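 Rule for the calls, unless noted: active = Her2 level under about 52% in both replicate screens, with viability over 70% of control (limit read from the data); inconclusive = Her2 under the limit in one screen only, or viability under 70%; inactive = Her2 level above the set limit.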

Legend:
[1] = Her2 expression decrease, cell viability multiplex – SKBR3 breast tumor cells, AlphaScreen, ATP viability, primary screen (AID 461); conditions: SKBR3 Her2 protein level, 18-24 h, measured here: SKBR3 viability, ATP luminescence, at 10 µM;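 for Her2 level: lower value means less Her2 protein in the cells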;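 for viability: percent of carrier control wells set as 100% viability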
[2] = target: Receptor tyrosine-protein kinase erbB-2 (Homo sapiens) (UniProt P04626); assay: as above; conditions: 18-24 h, at 10 µM, stronger effect = lower value
Receptor tyrosine-protein kinase erbB-2 (Homo sapiens), sequence (P04626 whole entry, looked up): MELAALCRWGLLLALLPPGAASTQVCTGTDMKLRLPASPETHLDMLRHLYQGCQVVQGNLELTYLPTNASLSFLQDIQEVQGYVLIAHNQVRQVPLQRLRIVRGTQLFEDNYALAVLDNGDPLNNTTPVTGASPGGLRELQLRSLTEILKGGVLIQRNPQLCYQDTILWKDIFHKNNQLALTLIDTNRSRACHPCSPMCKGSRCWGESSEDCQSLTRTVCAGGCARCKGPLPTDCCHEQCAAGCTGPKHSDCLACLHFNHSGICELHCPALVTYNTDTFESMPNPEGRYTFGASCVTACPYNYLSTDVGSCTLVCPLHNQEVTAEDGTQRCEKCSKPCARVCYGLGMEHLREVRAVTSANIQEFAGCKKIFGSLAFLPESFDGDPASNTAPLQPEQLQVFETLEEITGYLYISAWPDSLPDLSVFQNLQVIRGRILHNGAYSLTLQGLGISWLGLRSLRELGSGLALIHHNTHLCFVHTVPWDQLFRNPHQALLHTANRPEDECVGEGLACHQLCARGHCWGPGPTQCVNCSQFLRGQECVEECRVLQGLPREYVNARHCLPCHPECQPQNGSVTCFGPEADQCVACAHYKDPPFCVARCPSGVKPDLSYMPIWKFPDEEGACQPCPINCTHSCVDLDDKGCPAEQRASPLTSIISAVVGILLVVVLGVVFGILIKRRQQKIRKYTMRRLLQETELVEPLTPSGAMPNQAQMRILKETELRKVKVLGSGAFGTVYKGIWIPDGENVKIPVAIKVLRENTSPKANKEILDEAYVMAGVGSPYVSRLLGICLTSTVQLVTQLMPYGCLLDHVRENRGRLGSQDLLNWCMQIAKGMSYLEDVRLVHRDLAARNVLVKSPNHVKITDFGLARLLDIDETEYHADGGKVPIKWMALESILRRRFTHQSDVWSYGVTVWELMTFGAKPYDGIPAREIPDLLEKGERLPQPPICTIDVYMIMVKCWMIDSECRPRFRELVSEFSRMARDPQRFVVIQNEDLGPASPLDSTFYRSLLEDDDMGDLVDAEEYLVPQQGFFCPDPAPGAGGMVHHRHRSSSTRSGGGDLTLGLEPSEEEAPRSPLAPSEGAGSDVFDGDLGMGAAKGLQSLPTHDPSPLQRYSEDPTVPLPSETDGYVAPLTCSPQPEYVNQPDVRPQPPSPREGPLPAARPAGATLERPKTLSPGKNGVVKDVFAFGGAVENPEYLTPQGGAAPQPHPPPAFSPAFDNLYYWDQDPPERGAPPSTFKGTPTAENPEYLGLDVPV

[3] = reduced viability of SK-BR-3 breast cancer cells – cell-based, 24 h, human, pilot screen (AID 572;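 active = viability at or below 10% of carrier control in both of two separate runs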;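 note: compound exposure lasted between 18 and 24 h rather than exactly 24 h; 100% = carrier-treated control wells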); conditions: SK-BR-3 viability, CellTiter-Glo luminescence, at 10 µM, stronger effect = lower value
[4] = HUVEC growth inhibition – cell-based, human, primary screen (AID 575;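 active = viability at or below 30% in both replicate assays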;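 note: 100% = median of untreated cell wells with 0.1% DMSO on each plate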); conditions: HUVEC proliferation, CellTiter-Glo luminescence, 72 h; at 10 µM; stronger effect = lower value
In short: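 Test system: primary human umbilical vein endothelial cells. Quantity: 1250 cells/well. Compound: single 10 µM dose, 0.1% DMSO, from 5x medium stock. Timing: 72 h treatment at 37 °C. Detection: ATP-based CellTiter-Glo luminescent read. Benchmarks: vehicle and MePR control wells. Format: 384-well plates coated with collagen.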

[5] = H69AR cell proliferation blockers – human, duplicate replicates, primary screen (AID 580;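 active = viability at or under a set limit in both replicates, limit being median viability minus 3 SD, cut at about 48% in these data, passing the limit was not always enough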;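 note: 100% = mean luminescence of untreated wells and 0% = no signal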); conditions: H69AR lung tumor cells viability, ATP luminescence, 72 h; at 10 µM; stronger effect = lower value
[6] = MRP1 drug-resistance reversers in H69AR cells – cell-based, doxorubicin co-treatment, pilot screen (AID 601;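 active = viability loss from added drug above about 55%, and viability with drug at most 40%, in both replicates, limit read from the data, passing the limit was not always enough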); conditions: CellTiter-Glo, 72 h, at 10 µM; for differential viability (reversal): stronger effect = higher value
[7] = yeast transport mutant growth inhibition pilot in 384-well plates, post-Golgi transport modulator project (AID 636; in the data active = inhibition above about 31%); conditions: absorbance 615 nm, about 18 h, stronger effect = higher value
[8] = growth suppression of yeast trafficking mutant, preliminary HTS, modulators of trafficking downstream of Golgi apparatus project, 1536-format plate, OD 615 nm (AID 637; in the data active = inhibition above about 30%); conditions: yeast transport mutant growth, absorbance 615 nm, 18 h; stronger effect = higher value
[9] = H69AR cells + 2 uM doxorubicin, measured here: viability with 2 uM doxorubicin, stronger effect = lower value
[10] = H69AR cells, compound alone cytotoxicity

## O=C1CC(N2CCOCC2)C(=O)N1c1ccccc1Cl (stereo not given)
[1]
  viability: 103%
[2]
  Her2 level: 87.5% (inactive)
[3]
  viability: 103% (inactive)
[4]
  viability: 87.2% (inactive)
[5]
  viability: 104% (inactive)
[6]; H69AR cells + 2 uM doxorubicin
  differential viability (reversal): 7.5% (inactive)
[6]; [9]
  viability: 96.6%
[6]; [10]
  viability: 104%
[7]
  inhibition: -6.4% (inactive)
[8]
  inhibition: -5.24% (inactive)

## O=c1cnnc(NCc2ccccc2)[nH]1
[1]
  viability: 88.5%
[2]
  Her2 level: 108% (inactive)
[3]
  viability: 88.5% (inactive)
[4]
  viability: 106% (inactive)
[5]
  viability: 103% (inactive)
[6]; H69AR cells + 2 uM doxorubicin
  differential viability (reversal): 11.8% (inactive)
[6]; [9]
  viability: 91.5%
[6]; [10]
  viability: 103%
[7]
  inhibition: -5.79% (inactive)
[8]
  inhibition: -5.33% (inactive)

## CCC(=O)NC1(C(F)(F)F)C(=O)NC(C)=C1C#N (stereo not given)
[1]
  viability: 102%
[2]
  Her2 level: 84.5% (inactive)
[3]
  viability: 102% (inactive)
[4]
  viability: 101% (inactive)
[5]
  viability: 97.9% (inactive)
[6]; H69AR cells + 2 uM doxorubicin
  differential viability (reversal): 5.2% (inactive)
[6]; [9]
  viability: 92.7%
[6]; [10]
  viability: 97.9%
[7]
  inhibition: -4.74% (inactive)
[8]
  inhibition: 1.59% (inactive)

## CCOC(=O)C1=C(C)NC2=C(C(=O)CC(C)(C)C2)C1c1ccc(N(C)C)cc1 (stereo not given)
[1]
  viability: 93%
[2]
  Her2 level: 116% (inactive)
[3]
  viability: 93% (inactive)
[4]
  viability: 87% (inactive)
[5]
  viability: 94.3% (inactive)
[6]; H69AR cells + 2 uM doxorubicin
  differential viability (reversal): -2.37% (inactive)
[6]; [9]
  viability: 96.6%
[6]; [10]
  viability: 94.3%
[7]
  inhibition: 1.3% (inactive)
[8]
  inhibition: -5.9% (inactive)

## O=C(NCc1cccnc1)c1ccc(=O)oc1
[1]
  viability: 89.5%
[2]
  Her2 level: 90% (inactive)
[3]
  viability: 89.5% (inactive)
[4]
  viability: 106% (inactive)
[5]
  viability: 83.4% (inactive)
[6]; H69AR cells + 2 uM doxorubicin
  differential viability (reversal): -4.97% (inactive)
[6]; [9]
  viability: 88.3%
[6]; [10]
  viability: 83.4%
[7]
  inhibition: -5.81% (inactive)
[8]
  inhibition: -5.33% (inactive)

## Cc1nc2ccc(N3C(=O)CCC3=O)cc2[nH]1
[1]
  viability: 100%
[2]
  Her2 level: 101% (inactive)
[3]
  viability: 100% (inactive)
[4]
  viability: 97.6% (inactive)
[5]
  viability: 103% (inactive)
[6]; H69AR cells + 2 uM doxorubicin
  differential viability (reversal): 7.96% (inactive)
[6]; [9]
  viability: 95.2%
[6]; [10]
  viability: 103%
[7]
  inhibition: -5.07% (inactive)
[8]
  inhibition: -1.45% (inactive)

## CC1(C)Cc2cccc(OCC(O)CN3CCN(c4ccccn4)CC3)c2O1 (stereo not given)
[1]
  viability: 84%
[2]
  Her2 level: 94% (inactive)
[3]
  viability: 84% (inactive)
[4]
  viability: 86.1% (inactive)
[5]
  viability: 70.3% (inactive)
[6]; H69AR cells + 2 uM doxorubicin
  differential viability (reversal): -17.7% (inactive)
[6]; [9]
  viability: 88%
[6]; [10]
  viability: 70.3%
[7]
  inhibition: -3.38% (inactive)
[8]
  inhibition: -7.3% (inactive)

## COCCn1c(SCC(=O)c2ccccc2)nc2c(c1=O)SC(C)C2 (stereo not given)
[1]
  viability: 108%
[2]
  Her2 level: 106% (inactive)
[3]
  viability: 108% (inactive)
[4]
  viability: 98.9% (inactive)
[5]
  viability: 79.7% (inactive)
[6]; H69AR cells + 2 uM doxorubicin
  differential viability (reversal): 27.6% (inactive)
[6]; [9]
  viability: 52.1%
[6]; [10]
  viability: 79.7%
[7]
  inhibition: -5.2% (inactive)
[8]
  inhibition: 3.44% (inactive)

## CC1(C)OC(=O)C(=CNc2ccccc2F)C(=O)O1
[1]
  viability: 102%
[2]
  Her2 level: 83.5% (inactive)
[3]
  viability: 102% (inactive)
[4]
  viability: 97.6% (inactive)
[5]
  viability: 91.2% (inactive)
[6]; H69AR cells + 2 uM doxorubicin
  differential viability (reversal): -1.11% (inactive)
[6]; [9]
  viability: 92.4%
[6]; [10]
  viability: 91.2%
[7]
  inhibition: -2.99% (inactive)
[8]
  inhibition: 2.06% (inactive)

## COc1cc(C)c(-c2cc(C(=O)O)c(C)o2)cc1C(C)C
[1]
  viability: 99.5%
[2]
  Her2 level: 88% (inactive)
[3]
  viability: 99.5% (inactive)
[4]
  viability: 95.7% (inactive)
[5]
  viability: 91.8% (inactive)
[6]; H69AR cells + 2 uM doxorubicin
  differential viability (reversal): 6.8% (inactive)
[6]; [9]
  viability: 85%
[6]; [10]
  viability: 91.8%
[7]
  inhibition: -3.87% (inactive)
[8]
  inhibition: -5.4% (inactive)

## CCOc1ccc(N2CC(C(=O)Nc3cccc(C)c3C)CC2=O)cc1 (stereo not given)
[1]
  viability: 118%
[2]
  Her2 level: 110% (inactive)
[3]
  viability: 118% (inactive)
[4]
  viability: 111% (inactive)
[5]
  viability: 108% (inactive)
[6]; H69AR cells + 2 uM doxorubicin
  differential viability (reversal): 12.1% (inactive)
[6]; [9]
  viability: 95.9%
[6]; [10]
  viability: 108%
[7]
  inhibition: -3.47% (inactive)
[8]
  inhibition: -4.43% (inactive)

## CNC(=O)CC(C(=O)O)c1ccc(OC(C)C)cc1 (stereo not given)
[1]
  viability: 105%
[2]
  Her2 level: 85.5% (inactive)
[3]
  viability: 105% (inactive)
[4]
  viability: 92.3% (inactive)
[5]
  viability: 90% (inactive)
[6]; H69AR cells + 2 uM doxorubicin
  differential viability (reversal): 4.31% (inactive)
[6]; [9]
  viability: 85.7%
[6]; [10]
  viability: 90%
[7]
  inhibition: -5.07% (inactive)
[8]
  inhibition: 1.75% (inactive)

## Cc1occc1-c1nnc(SCC(=O)c2ccc(F)cc2)n1Cc1ccco1
[1]
  viability: 77.5%
[2]
  Her2 level: 82% (inactive)
[3]
  viability: 77.5% (inactive)
[4]
  viability: 84.1% (inactive)
[5]
  viability: 85.3% (inactive)
[6]; H69AR cells + 2 uM doxorubicin
  differential viability (reversal): 3.13% (inactive)
[6]; [9]
  viability: 82.2%
[6]; [10]
  viability: 85.3%
[7]
  inhibition: -1.33% (inactive)
[8]
  inhibition: -0.16% (inactive)

## O=C(c1cc2n(n1)C(C(F)(F)F)CC(c1ccc(Cl)cc1)N2)N1CCCC1 (stereo not given)
[1]
  viability: 86.5%
[2]
  Her2 level: 68% (inactive)
[3]
  viability: 86.5% (inactive)
[4]
  viability: 82.1% (inactive)
[5]
  viability: 90.9% (inactive)
[6]; H69AR cells + 2 uM doxorubicin
  differential viability (reversal): -0.385% (inactive)
[6]; [9]
  viability: 91.3%
[6]; [10]
  viability: 90.9%
[7]
  inhibition: -6.84% (inactive)
[8]
  inhibition: 3.17% (inactive)

## CCOC(=O)N1CCN(c2c(N3CCN(c4ccccn4)CC3)c(=O)c2=O)CC1
[1]
  viability: 104%
[2]
  Her2 level: 103% (inactive)
[3]
  viability: 104% (inactive)
[4]
  viability: 95.4% (inactive)
[5]
  viability: 92.5% (inactive)
[6]; H69AR cells + 2 uM doxorubicin
  differential viability (reversal): 9.85% (inactive)
[6]; [9]
  viability: 82.6%
[6]; [10]
  viability: 92.5%
[7]
  inhibition: -2.67% (inactive)
[8]
  inhibition: -2.79% (inactive)
